Converted amounts (≈) assume the structure as drawn.
Legend:
[1] = Association constant to Ac2-L-Lys-D-Ala-D-Ala determined at pH 9; Value ranges from (9.5E4-3.5E5)
[2] = system: Enterococcus faecalis; experiment: Minimum inhibitory concentration against Enterococcus faecalis ATCC 7080; assay type: functional
How it was run: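 Microbroth dilution MIC (µg/mL), final inoculum 10^4 cfu/mL, incubated 24 h at 37 °C in air.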

[3] = system: Staphylococcus aureus; experiment: Minimum inhibitory concentration against Staphylococcus aureus L 165; assay type: functional
How it was run: (§1)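 MIC (µg/mL) by microbroth dilution in Iso-Sensitest broth; final inoculum 10^4 cfu/mL; 24 h at 37 °C in air.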

[4] = system: Streptococcus pyogenes; experiment: Efficacy of compound administered perorally against Streptococcus pyogenes L 49 Septicemia in mouse; assay type: functional; settings: po
How it was run: (§2)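 Mice were infected intraperitoneally with about 10^5 Strep. pyogenes L 49 cells, about 100 times the 50% lethal dose. Groups of 5–8 mice were treated once right after challenge, by the route stated in the line. ED50 (mg/kg) was derived from percentage survival at each dose on day 7 (Spearman-Kärber).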

[5] = system: Streptococcus pyogenes; experiment: Efficacy of compound administered subcutaneously against Streptococcus pyogenes L 49 Septicemia in mouse; assay type: functional; settings: sc; how it was run: as §2
[6] = system: Staphylococcus epidermidis; experiment: Minimum inhibitory concentration against Staphylococcus epidermidis ATCC 12228; assay type: functional; how it was run: as §1
[7] = system: Streptococcus pneumoniae; experiment: Minimum inhibitory concentration against Streptococcus pneumoniae L 44; assay type: functional
How it was run: (§3)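 MIC (µg/mL) by microbroth dilution in Todd-Hewitt broth, final inoculum 10^4 cfu/mL, incubated 24 h at 37 °C in air.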

[8] = system: Staphylococcus haemolyticus; experiment: Minimum inhibitory concentration against Staphylococcus haemolyticus L 602; assay type: functional; how it was run: as §1
[9] = system: Streptococcus pyogenes; experiment: Minimum inhibitory concentration against Streptococcus pyogenes L 49; assay type: functional; how it was run: as §3
[10] = system: Escherichia coli; experiment: Minimum inhibitory concentration against Escherichia coli L 47; assay type: functional; how it was run: as §1
[11] = system: Proteus vulgaris; experiment: Minimum inhibitory concentration against Proteus vulgaris ATCC 881; assay type: functional; how it was run: as §1
[12] = system: Pseudomonas aeruginosa; experiment: Minimum inhibitory concentration against Pseudomonas aeruginosa ATCC 10145; assay type: functional; how it was run: as §1
[13] = system: Streptococcus pyogenes; experiment: Minimum inhibitory concentration of compound was determined against Streptococcus pyogenes L 49 in mouse; assay type: functional

| Compound | Ka [1] | MIC [2] | MIC [3] | ED50 [4] | ED50 [5] | MIC [6] | MIC [7] | MIC [8] | MIC [9] | MIC [10] | MIC [11] | MIC [12] | MIC [13] |
| --- | --- | --- | --- | --- | --- | --- | --- | --- | --- | --- | --- | --- | --- |
| CC(=O)N[C@@H]1[C@H](O[C@@H]2c3ccc(c(Cl)c3)Oc3cc4cc(c3O[C@@H]3O[C@@H](CO)[C@@H](O)[C@H](O)[C@@H]3NC(=O)CCCCCCC(C)C)Oc3ccc(cc3Cl)C[C@H]3NC(=O)[C@H](N)c5ccc(O)c(c5)Oc5cc(O)cc(c5)[C@H](NC3=O)C(=O)N[C@H]4C(=O)N[C@H]3C(=O)N[C@@H]2C(=O)N[C@H](C(=O)NCCCNCCCCN)c2cc(O)cc(O[C@H]4O[C@H](CO)[C@@H](O)[C@@H](O)[C@@H]4O)c2-c2cc3ccc2O)O[C@@H](CO)[C@@H](O)[C@@H]1O | 350000 M⁻¹ | 0.125 mg/L (≈ 0.0623 µM) | 0.125 mg/L (≈ 0.0623 µM) | 81 mg/kg | 0.05 mg/kg | 0.063 mg/L (≈ 0.0314 µM) | 0.125 mg/L (≈ 0.0623 µM) | 0.125 mg/L (≈ 0.0623 µM) | 0.063 mg/L (≈ 0.0314 µM) |  |  |  |  |
| CC(=O)N[C@@H]1[C@H](O[C@@H]2c3ccc(c(Cl)c3)Oc3cc4cc(c3O[C@@H]3O[C@@H](CO)[C@@H](O)[C@H](O)[C@@H]3NC(=O)CCCCCCC(C)C)Oc3ccc(cc3Cl)C[C@H]3NC(=O)[C@H](N)c5ccc(O)c(c5)Oc5cc(O)cc(c5)[C@H](NC3=O)C(=O)N[C@H]4C(=O)N[C@H]3C(=O)N[C@@H]2C(=O)N[C@H](C(=O)NCCNCCN)c2cc(O)cc(O[C@H]4O[C@H](CO)[C@@H](O)[C@@H](O)[C@@H]4O)c2-c2cc3ccc2O)O[C@@H](CO)[C@@H](O)[C@@H]1O | 350000 M⁻¹ | 0.125 mg/L (≈ 0.0636 µM) | 0.25 mg/L (≈ 0.127 µM) | 60 mg/kg | 0.09 mg/kg | 0.063 mg/L (≈ 0.0321 µM) | 0.125 mg/L (≈ 0.0636 µM) | 0.25 mg/L (≈ 0.127 µM) | 0.063 mg/L (≈ 0.0321 µM) |  |  |  |  |
| CC(=O)N[C@@H]1[C@H](O[C@@H]2c3ccc(c(Cl)c3)Oc3cc4cc(c3O[C@@H]3O[C@@H](CO)[C@@H](O)[C@H](O)[C@@H]3NC(=O)CCCCCCC(C)C)Oc3ccc(cc3Cl)C[C@H]3NC(=O)[C@H](N)c5ccc(O)c(c5)Oc5cc(O)cc(c5)[C@H](NC3=O)C(=O)N[C@H]4C(=O)N[C@H]3C(=O)N[C@@H]2C(=O)N[C@H](C(=O)O)c2cc(O)cc(O[C@H]4O[C@H](CO)[C@@H](O)[C@@H](O)[C@@H]4O)c2-c2cc3ccc2O)O[C@@H](CO)[C@@H](O)[C@@H]1O |  | 0.125 mg/L (≈ 0.0665 µM) | 0.125 mg/L (≈ 0.0665 µM) | > 170 mg/kg | 0.12 mg/kg | 0.125 mg/L (≈ 0.0665 µM) | 0.063 mg/L (≈ 0.0335 µM) | 8 mg/L (≈ 4.26 µM) | 0.063 mg/L (≈ 0.0335 µM) |  |  |  |  |
| CC(=O)N[C@@H]1[C@H](O[C@@H]2c3ccc(c(Cl)c3)Oc3cc4cc(c3O[C@@H]3O[C@@H](CO)[C@@H](O)[C@H](O)[C@@H]3NC(=O)CCCCCCC(C)C)Oc3ccc(cc3Cl)C[C@H]3NC(=O)[C@H](N)c5ccc(O)c(c5)Oc5cc(O)cc(c5)[C@H](NC3=O)C(=O)N[C@H]4C(=O)N[C@H]3C(=O)N[C@@H]2C(=O)N[C@H](C(=O)NCCNCCNCCNCCNCCN)c2cc(O)cc(O[C@H]4O[C@H](CO)[C@@H](O)[C@@H](O)[C@@H]4O)c2-c2cc3ccc2O)O[C@@H](CO)[C@@H](O)[C@@H]1O | 350000 M⁻¹ | 0.125 mg/L (≈ 0.0597 µM) | 0.25 mg/L (≈ 0.119 µM) | 112 mg/kg | 0.08 mg/kg | 0.063 mg/L (≈ 0.0301 µM) | 0.125 mg/L (≈ 0.0597 µM) | 0.125 mg/L (≈ 0.0597 µM) | 0.063 mg/L (≈ 0.0301 µM) |  |  |  |  |
| CC(=O)N[C@@H]1[C@H](O[C@@H]2c3ccc(c(Cl)c3)Oc3cc4cc(c3O[C@@H]3O[C@@H](CO)[C@@H](O)[C@H](O)[C@@H]3NC(=O)CCCCCCC(C)C)Oc3ccc(cc3Cl)C[C@H]3NC(=O)[C@H](N)c5ccc(O)c(c5)Oc5cc(O)cc(c5)[C@H](NC3=O)C(=O)N[C@H]4C(=O)N[C@H]3C(=O)N[C@@H]2C(=O)N[C@H](C(=O)NCCN(CCN)CCN)c2cc(O)cc(O[C@H]4O[C@H](CO)[C@@H](O)[C@@H](O)[C@@H]4O)c2-c2cc3ccc2O)O[C@@H](CO)[C@@H](O)[C@@H]1O | 350000 M⁻¹ | 0.063 mg/L (≈ 0.0314 µM) | 0.125 mg/L (≈ 0.0623 µM) | 58 mg/kg | 0.04 mg/kg | 0.063 mg/L (≈ 0.0314 µM) | 0.063 mg/L (≈ 0.0314 µM) | 0.125 mg/L (≈ 0.0623 µM) | 0.063 mg/L (≈ 0.0314 µM) |  |  |  |  |
| CC(=O)N[C@@H]1[C@H](O[C@@H]2c3ccc(c(Cl)c3)Oc3cc4cc(c3O[C@@H]3O[C@@H](CO)[C@@H](O)[C@H](O)[C@@H]3NC(=O)CCCCCCC(C)C)Oc3ccc(cc3Cl)C[C@H]3NC(=O)[C@H](N)c5ccc(O)c(c5)Oc5cc(O)cc(c5)[C@H](NC3=O)C(=O)N[C@H]4C(=O)N[C@H]3C(=O)N[C@@H]2C(=O)N[C@H](C(=O)NCCCN2CCCCNCCCC2)c2cc(O)cc(O[C@H]4O[C@H](CO)[C@@H](O)[C@@H](O)[C@@H]4O)c2-c2cc3ccc2O)O[C@@H](CO)[C@@H](O)[C@@H]1O | 350000 M⁻¹ | 0.125 mg/L (≈ 0.0606 µM) | 0.125 mg/L (≈ 0.0606 µM) | 90 mg/kg | 0.08 mg/kg | 0.063 mg/L (≈ 0.0306 µM) | 0.125 mg/L (≈ 0.0606 µM) | 0.125 mg/L (≈ 0.0606 µM) | 0.063 mg/L (≈ 0.0306 µM) |  |  |  |  |
| CC(=O)N[C@@H]1[C@H](O[C@@H]2c3ccc(c(Cl)c3)Oc3cc4cc(c3O[C@@H]3O[C@@H](CO)[C@@H](O)[C@H](O)[C@@H]3NC(=O)CCCCCCC(C)C)Oc3ccc(cc3Cl)C[C@H]3NC(=O)[C@H](N)c5ccc(O)c(c5)Oc5cc(O)cc(c5)[C@H](NC3=O)C(=O)N[C@H]4C(=O)N[C@H]3C(=O)N[C@@H]2C(=O)N[C@H](C(=O)NCCCN2CCCCN(CCCN)CCCC2)c2cc(O)cc(O[C@H]4O[C@H](CO)[C@@H](O)[C@@H](O)[C@@H]4O)c2-c2cc3ccc2O)O[C@@H](CO)[C@@H](O)[C@@H]1O | 350000 M⁻¹ | 0.125 mg/L (≈ 0.059 µM) | 0.25 mg/L (≈ 0.118 µM) | 60 mg/kg | 0.06 mg/kg | 0.063 mg/L (≈ 0.0297 µM) | 0.125 mg/L (≈ 0.059 µM) | 0.125 mg/L (≈ 0.059 µM) | 0.063 mg/L (≈ 0.0297 µM) |  |  |  |  |
| N[C@H]1C(=O)N[C@@H]2Cc3ccc(c(Cl)c3)Oc3cc4cc(c3O)Oc3ccc(cc3Cl)[C@@H](O)[C@@H]3NC(=O)[C@H](NC(=O)[C@@H]4NC(=O)[C@@H](NC2=O)c2cc(O)cc(c2)Oc2cc1ccc2O)c1ccc(O)c(c1)-c1c(O)cc(O)cc1[C@@H](C(=O)O)NC3=O [TEICOPLANIN AGLYCON] |  | 0.125 mg/L (≈ 0.104 µM) | 0.063 mg/L (≈ 0.0525 µM) |  | 0.95 mg/kg | 0.016 mg/L (≈ 0.0133 µM) | 0.125 mg/L (≈ 0.104 µM) | 0.25 mg/L (≈ 0.209 µM) | 0.125 mg/L (≈ 0.104 µM) | 64 mg/L (≈ 53.4 µM) | 128 mg/L (≈ 107 µM) | > 128 mg/L | 0.13 mg/L (≈ 0.108 µM) |
| CC(=O)N[C@@H]1[C@H](O[C@@H]2c3ccc(c(Cl)c3)Oc3cc4cc(c3O[C@@H]3O[C@@H](CO)[C@@H](O)[C@H](O)[C@@H]3NC(=O)CCCCCCC(C)C)Oc3ccc(cc3Cl)C[C@H]3NC(=O)[C@H](N)c5ccc(O)c(c5)Oc5cc(O)cc(c5)[C@H](NC3=O)C(=O)N[C@H]4C(=O)N[C@H]3C(=O)N[C@@H]2C(=O)N[C@H](C(=O)NCCCNCCCNCCCN)c2cc(O)cc(O[C@H]4O[C@H](CO)[C@@H](O)[C@@H](O)[C@@H]4O)c2-c2cc3ccc2O)O[C@@H](CO)[C@@H](O)[C@@H]1O | 350000 M⁻¹ | 0.125 mg/L (≈ 0.061 µM) | 0.125 mg/L (≈ 0.061 µM) | 80 mg/kg | 0.06 mg/kg | 0.063 mg/L (≈ 0.0307 µM) | 0.125 mg/L (≈ 0.061 µM) | 0.125 mg/L (≈ 0.061 µM) | 0.063 mg/L (≈ 0.0307 µM) |  |  |  |  |
| CC(=O)N[C@@H]1[C@H](O[C@@H]2c3ccc(c(Cl)c3)Oc3cc4cc(c3O[C@@H]3O[C@@H](CO)[C@@H](O)[C@H](O)[C@@H]3NC(=O)CCCCCCC(C)C)Oc3ccc(cc3Cl)C[C@H]3NC(=O)[C@H](N)c5ccc(O)c(c5)Oc5cc(O)cc(c5)[C@H](NC3=O)C(=O)N[C@H]4C(=O)N[C@H]3C(=O)N[C@@H]2C(=O)N[C@H](C(=O)NCCCNCCCCNCCCN)c2cc(O)cc(O[C@H]4O[C@H](CO)[C@@H](O)[C@@H](O)[C@@H]4O)c2-c2cc3ccc2O)O[C@@H](CO)[C@@H](O)[C@@H]1O | 350000 M⁻¹ | 0.125 mg/L (≈ 0.0606 µM) | 0.125 mg/L (≈ 0.0606 µM) | 81 mg/kg | 0.03 mg/kg | 0.063 mg/L (≈ 0.0305 µM) | 0.125 mg/L (≈ 0.0606 µM) | 0.125 mg/L (≈ 0.0606 µM) | 0.063 mg/L (≈ 0.0305 µM) |  |  |  |  |

Source: ChEMBL document CHEMBL1125337, “Synthesis and antibacterial activity of a series of basic amides of teicoplanin and deglucoteicoplanin with polyamines” (J Med Chem, 1992)
